Source: ChEMBL document CHEMBL1944523, “Benzimidazolones: a new class of selective peroxisome proliferator-activated receptor γ (PPARγ) modulators” (J Med Chem, 2011)
One block for each compound: values may come before it.

What was measured:
[1] = target: T1, Peroxisome proliferator-activated receptor delta (Homo sapiens, UniProt Q03181); test: Binding affinity to PPARdelta by scintillation proximity assay
T1 sequence (Q03181 whole entry): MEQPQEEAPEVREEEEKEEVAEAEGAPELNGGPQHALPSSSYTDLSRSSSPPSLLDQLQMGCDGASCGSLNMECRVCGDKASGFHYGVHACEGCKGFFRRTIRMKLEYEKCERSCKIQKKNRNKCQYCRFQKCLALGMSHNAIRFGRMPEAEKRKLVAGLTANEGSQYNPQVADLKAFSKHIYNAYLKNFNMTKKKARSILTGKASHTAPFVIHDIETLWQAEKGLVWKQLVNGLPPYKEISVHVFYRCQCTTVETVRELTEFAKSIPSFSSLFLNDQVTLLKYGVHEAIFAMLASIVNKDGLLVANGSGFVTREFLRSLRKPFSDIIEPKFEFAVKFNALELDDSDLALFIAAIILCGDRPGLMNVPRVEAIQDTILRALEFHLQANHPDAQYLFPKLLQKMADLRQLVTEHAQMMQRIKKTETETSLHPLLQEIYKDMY
Method in brief: (§1)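 Scintillation proximity binding assay on PPAR receptors giving IC50; mean of three determinations.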

[2] = target: T2, Peroxisome proliferator-activated receptor gamma (Homo sapiens, UniProt P37231); test: Agonist activity at human PPARgamma expressed in COS-1 cells co-expressing with Gal4 by transactivation assay; assay type: functional, cell-based
T2 sequence (P37231 whole entry): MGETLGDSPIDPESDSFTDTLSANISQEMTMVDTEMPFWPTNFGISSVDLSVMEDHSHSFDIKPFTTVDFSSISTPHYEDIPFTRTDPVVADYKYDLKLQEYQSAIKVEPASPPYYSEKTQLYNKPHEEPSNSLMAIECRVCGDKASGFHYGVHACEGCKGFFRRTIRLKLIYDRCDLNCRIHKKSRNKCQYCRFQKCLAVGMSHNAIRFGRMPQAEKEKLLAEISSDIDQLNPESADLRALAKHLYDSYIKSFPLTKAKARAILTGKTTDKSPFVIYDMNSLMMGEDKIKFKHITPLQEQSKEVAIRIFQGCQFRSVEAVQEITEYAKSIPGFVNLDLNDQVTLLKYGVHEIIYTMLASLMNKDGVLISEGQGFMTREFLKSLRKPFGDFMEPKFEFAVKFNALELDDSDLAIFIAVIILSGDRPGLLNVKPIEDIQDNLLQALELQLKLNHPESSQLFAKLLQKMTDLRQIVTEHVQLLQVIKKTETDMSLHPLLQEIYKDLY
Method in brief: (§2)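 GAL4-PPAR chimeric receptor transactivation in transiently co-transfected COS-1 cells with a GAL4-responsive reporter; potency as EC50 and maximum activation expressed relative to rosiglitazone; triplicate, mean reported.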

[3] = target: T2, Peroxisome proliferator-activated receptor gamma; test: Binding affinity to human PPARgamma by scintillation proximity assay; method in brief: as §1
[4] = target: T3, Peroxisome proliferator-activated receptor alpha (Homo sapiens, UniProt Q07869); test: Binding affinity to human PPARalpha expressed in COS-1 by scintillation proximity assay; method in brief: as §1
T3 sequence (Q07869 whole entry): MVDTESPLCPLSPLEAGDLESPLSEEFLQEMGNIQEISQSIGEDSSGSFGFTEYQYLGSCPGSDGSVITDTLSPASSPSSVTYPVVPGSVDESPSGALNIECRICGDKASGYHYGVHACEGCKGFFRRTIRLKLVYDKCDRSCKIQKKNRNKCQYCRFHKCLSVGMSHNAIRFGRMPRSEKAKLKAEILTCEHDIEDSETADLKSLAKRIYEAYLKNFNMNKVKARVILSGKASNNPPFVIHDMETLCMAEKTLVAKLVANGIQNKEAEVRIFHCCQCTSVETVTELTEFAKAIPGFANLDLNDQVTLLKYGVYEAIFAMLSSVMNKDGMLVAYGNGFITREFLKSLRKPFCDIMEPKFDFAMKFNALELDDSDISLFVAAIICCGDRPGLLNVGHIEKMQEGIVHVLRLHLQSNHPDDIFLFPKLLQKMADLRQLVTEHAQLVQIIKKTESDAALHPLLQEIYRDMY

[5] = target: T4, Peroxisome proliferator-activated receptor gamma (Homo sapiens) (UniProt P37231); test: Agonist activity at human PPARgamma expressed in COS-1 cells co-expressing with Gal4 by transactivation assay relative to rosiglitazone; assay type: functional, cell-based; method in brief: as §2
T4 sequence (whole entry): T2 sequence (P37231 whole entry)

[6] = target: T2, Peroxisome proliferator-activated receptor gamma; test: Partial agonist activity at human PPARgamma LBD assessed as activation of PBP by HTRF assay; assay type: functional
[7] = target: T2, Peroxisome proliferator-activated receptor gamma; test: Partial agonist activity at human PPARgamma LBD assessed as activation of PGC1 by HTRF assay; assay type: functional
[8] = target: T2, Peroxisome proliferator-activated receptor gamma; test: Partial agonist activity at human PPARgamma LBD assessed as activation of Src-1 by HTRF assay; assay type: functional
[9] = target: T2, Peroxisome proliferator-activated receptor gamma; test: Partial agonist activity at human PPARgamma LBD assessed as activation of CBP1-453 by HTRF assay; assay type: functional

SMILES: COc1ccc2c(-n3c(=O)n(Cc4ccccc4[C@@]4(C)OC(=O)NC4=O)c4cc(C(F)(F)F)ccc43)noc2c1
IC50 [1]: > 50000 nM
IC50 [3]: 6630 nM
IC50 [4]: > 50000 nM

SMILES: COc1ccc2c(-n3c(=O)n(Cc4cccc([C@@]5(C)OC(=O)NC5=O)c4)c4cc(C(F)(F)F)ccc43)noc2c1
Emax [5]: 45%

SMILES: COc1ccc2c(-n3c(=O)n(Cc4cccc([C@@]5(C)OC(O)=NC5=O)c4)c4cc(C(F)(F)F)ccc43)noc2c1
IC50 [1]: > 50000 nM
EC50 [2]: 237 nM
IC50 [3]: 93 nM
IC50 [4]: > 50000 nM

SMILES: COc1ccc2c(-n3c(=O)n(Cc4ccc([C@@]5(C)OC(=O)NC5=O)cc4)c4cc(C(F)(F)F)ccc43)noc2c1
IC50 [1]: > 50000 nM
IC50 [3]: 2180 nM
IC50 [4]: > 50000 nM

SMILES: COc1ccc2c(-n3c(=O)n(-c4cccc([C@@]5(C)OC(=O)NC5=O)c4)c4cc(C(F)(F)F)ccc43)noc2c1
IC50 [1]: > 50000 nM
IC50 [3]: 6930 nM
IC50 [4]: > 50000 nM

SMILES: COc1ccc2c(-n3c(=O)n(Cc4cc([C@@]5(C)OC(=O)NC5=O)ccc4Cl)c4cc(C(F)(F)F)ccc43)noc2c1
IC50 [1]: > 50000 nM
EC50 [2]: 17 nM
IC50 [3]: 7.7 nM
IC50 [4]: > 50000 nM
Emax [5]: 28%

SMILES: C[C@@H](Oc1cc(Cn2c(=O)n(C(=O)c3ccc(Cl)cc3)c3ccc(C(F)(F)F)cc32)ccc1Cl)C(=O)O
IC50 [1]: > 50000 nM
EC50 [2]: 489 nM
IC50 [3]: 255 nM
IC50 [4]: > 50000 nM
Emax [5]: 21%

SMILES: C[C@@H](Oc1cc(Cn2c(=O)n(-c3ccc(C(C)(C)C)cc3)c3ccc(C(F)(F)F)cc32)ccc1Cl)C(=O)O
IC50 [1]: > 50000 nM
EC50 [6]: 440 nM
EC50 [2]: 135 nM
EC50 [7]: 460 nM
EC50 [8]: > 50000 nM
IC50 [3]: 161 nM
IC50 [4]: > 50000 nM
Emax [5]: 15%
EC50 [9]: 480 nM

The next lines start with the values.

IC50 [1]: > 50000 nM
EC50 [2]: 3000 nM
IC50 [3]: 11.2 nM
IC50 [4]: > 50000 nM
Emax [5]: 53%
SMILES: Cc1ccc2onc(-n3c(=O)n(Cc4ccc(Cl)c(O[C@H](C)C(=O)O)c4)c4cc(C(F)(F)F)ccc43)c2c1

IC50 [1]: > 50000 nM
EC50 [2]: 120 nM
IC50 [3]: 35.4 nM
IC50 [4]: > 50000 nM
Emax [5]: 36%
SMILES: C[C@@H](Oc1cc(Cn2c(=O)n(-c3noc4ccc(Cl)cc34)c3ccc(C(F)(F)F)cc32)ccc1Cl)C(=O)O

IC50 [1]: > 50000 nM
EC50 [2]: 77.5 nM
IC50 [3]: 14.2 nM
IC50 [4]: > 50000 nM
Emax [5]: 37%
SMILES: Cc1ccc2c(-n3c(=O)n(Cc4ccc(Cl)c(O[C@H](C)C(=O)O)c4)c4cc(C(F)(F)F)ccc43)noc2c1

IC50 [1]: > 50000 nM
EC50 [2]: 103 nM
IC50 [3]: 4.1 nM
IC50 [4]: > 50000 nM
Emax [5]: 28%
SMILES: COc1ccc2c(-n3c(=O)n(Cc4ccc(Cl)c(O[C@H](C)C(=O)O)c4)c4cc(C(F)(F)F)ccc43)noc2c1

IC50 [1]: > 50000 nM
EC50 [2]: 3000 nM
IC50 [3]: 66 nM
IC50 [4]: > 50000 nM
Emax [5]: 4%
SMILES: COc1ccc2c(-n3c(=O)n(Cc4ccc(Cl)c(O[C@@H](C)C(=O)O)c4)c4cc(C(F)(F)F)ccc43)noc2c1

IC50 [1]: > 50000 nM
EC50 [2]: 11.4 nM
IC50 [3]: 3.2 nM
IC50 [4]: > 50000 nM
Emax [5]: 39%
SMILES: COc1ccc2c(-n3c(=O)n(Cc4ccc(Cl)c(O[C@H](C)C(=O)O)c4)c4cc(OC(F)(F)F)ccc43)noc2c1
